The list is not random: actives were taken first. Their share in the collection is about 2.2%.
GAA850 FXN act = FXN promoter activators, primary screen, cell-based, luciferase luminescence, HEK293 lucGAA850 | HEK293 lucGAA850 FXN promoter luciferase reporter, 24 h; percent of 10 µM SAHA response | AID 540364, 2011 | 360,000 compounds, 0.56% hits | activation, % at 6 µM;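 active = activation above the average of all compounds screened plus 3 SD, cutoff fixed separately per campaign, cut at about 7.5% in these data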;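 note: 0% = DMSO wells and 100% = 10 µM SAHA wells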
Env fusion inh = inhibitors of HIV-1 Env-driven cell-cell fusion, primary screen, HeLa-JRFL effector, CEM21 target cells, luciferase. inhibition, % at 12.3 µM. 360,000 compounds, 1.1% hits;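 active = mean replicate inhibition score of at least 50 and every replicate individually at or above 50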;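 note: 0% = plate neutral controls and 100% = maraviroc near 300 nM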
NR2E3 ag-1 = inhibitors of NR2E3-RetCOR corepressor binding, primary screen, NR2E3 agonist project, biochemical, TR-FRET, GST-NR2E3, biotin-RetCOR. Photoreceptor-specific nuclear receptor (Homo sapiens), Q9Y5X4. 1536-well. inhibition of corepressor binding, % at 4.78 µM. 320,000 compounds, 0.12% hits. AID 2300, 2010;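 active = percent inhibition above the cutoff of mean plus 3 SD of all tested compounds, set per screening campaign, cut at about 20% in these data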;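 note: 0% = DMSO wells and 100% = biotin wells as full block of FRET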
Target sequence (Q9Y5X4 whole entry, looked up): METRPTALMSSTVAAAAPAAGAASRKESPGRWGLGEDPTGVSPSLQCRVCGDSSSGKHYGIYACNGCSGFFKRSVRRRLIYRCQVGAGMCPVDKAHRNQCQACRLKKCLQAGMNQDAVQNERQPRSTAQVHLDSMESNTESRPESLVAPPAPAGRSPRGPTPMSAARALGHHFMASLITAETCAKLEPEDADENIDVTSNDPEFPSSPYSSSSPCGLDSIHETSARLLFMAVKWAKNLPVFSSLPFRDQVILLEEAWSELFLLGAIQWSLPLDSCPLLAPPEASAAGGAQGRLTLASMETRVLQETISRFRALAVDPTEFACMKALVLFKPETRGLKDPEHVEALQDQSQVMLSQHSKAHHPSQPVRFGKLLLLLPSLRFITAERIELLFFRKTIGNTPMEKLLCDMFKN
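Test system: GST-NR2E3 and biotin-RetCOR proteins | Quantity: 1.35 nM GST-tagged NR2E3 final | Medium: Tris pH 7.5 | Also added: 7 nM biotin-RetCOR | Dosing: Compound at 4.8 µM, single dose | Timing: 5 h at 4 °C | Detection: Time-resolved FRET | Read-out basis: Percent inhibition | Benchmarks: Biotin wells as high control, 0.6% DMSO wells as low control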
V-ATPase pHluor = regulators of yeast V-ATPase proton pumping, primary screen, pHLuorin cytosolic pH fluorescence; S. cerevisiae; 350,000 compounds, 0.37% hits; AID 504577, 2011; response, % at 10 µM; in the data active = response mostly above about 7.3%, no sharp cut-off; inactive = mostly below about 5.4%; note: actives read high
GalR3 antag = GalR3 antagonists in HEK293 cells, primary screen, cell-based, fluorescence readout; 360,000 compounds, 0.44% hits; HEK293 GalR3-CNG cAMP membrane potential fluorescence; galR3 body fused to GalR1 C-terminus; AID 651719, 2012; inhibition, % at 3 µM;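 active = inhibition above the screen-wide average plus 3 SD, cut at about 13% in these data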;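 note: forskolin and galanin both at EC90 stimulate the cells; cAMP rise reported by CNG channel membrane potential dye signal; 0% = forskolin plus galanin with DMSO and 100% = forskolin alone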
Target sequence (O60755 1-299 limits assumed): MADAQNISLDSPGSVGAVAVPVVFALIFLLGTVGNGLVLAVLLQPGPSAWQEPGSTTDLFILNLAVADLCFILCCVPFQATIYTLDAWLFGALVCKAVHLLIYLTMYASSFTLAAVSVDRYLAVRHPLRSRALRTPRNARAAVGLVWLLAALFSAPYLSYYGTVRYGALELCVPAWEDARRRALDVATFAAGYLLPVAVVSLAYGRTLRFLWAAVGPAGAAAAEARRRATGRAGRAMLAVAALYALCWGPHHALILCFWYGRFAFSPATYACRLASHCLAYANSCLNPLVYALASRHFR
NR2E3 ag-2 = NR2E3 agonists in two-hybrid cells, primary screen, cell-based, luminescence, CHO-S, Gal4-NCOR/VP16-NR2E3 | Photoreceptor-specific nuclear receptor (Homo sapiens), Q9Y5X4 | luciferase | inhibition of corepressor binding, % at 3.98 µM | 360,000 compounds, 0.35% hits | AID 602229, 2012;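 active = inhibition above the mean of all tested compounds plus 3 SD, cut at about 70% in these data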;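 note: 0% = DMSO with NR2E3 transfected cells and 100% = cells lacking NR2E3 construct; higher means lower luciferase signal from less NR2E3 corepressor binding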
GAA30 counter = GAA30 FXN promoter activators, confirmation, counter-screen for GAA850 frataxin promoter activator project, cell-based, luminescence, HEK293, lucGAA30, triplicate. 1,900 compounds, 66% hits. shares compounds with GAA850 FXN act. activation, % at 6 µM. HEK293 lucGAA30 FXN promoter luciferase, 24 h; DMSO = 0%, 5 µM ipriflavone = 100%;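 active = mean activation above the mean of solvent-only control wells plus 3 SD, cut at about 22% in these data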;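 note: counterscreen of GAA850 promoter hits where activity marks nonselective or luminescence artifacts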
GAA850 confirm = FXN GAA850 promoter activators in reporter cells, confirmation, cell-based, luminescence, HEK293 lucGAA850, triplicate; activation, % at 6 µM; shares compounds with GAA850 FXN act; HEK293 lucGAA850 FXN promoter luciferase reporter, 24 h; 100% = activation by SAHA; 1,900 compounds, 86% hits;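 active = mean activation above a set limit taken from the primary screen, cut at about 8% in these data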;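 note: 0% = DMSO wells and 100% = 10 µM SAHA wells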
Starred values were filed as active, the others as inactive; . = no result given; [ ] = another dose, or the depositor's remark.

SMILES	GAA850 FXN act	Env fusion inh	NR2E3 ag-1	V-ATPase pHluor	GalR3 antag	NR2E3 ag-2	GAA30 counter	GAA850 confirm
CCC(=O)Nc1cc(-c2nn(C)c(=O)c3ccccc23)ccc1OC	1	-8	1	-2	-4	8	.	.
Cc1c(C(=O)Nc2ccncc2)sc2nc(-c3ccc(F)cc3)cn12	15*	-29	-76	0	.	4	46*	25*
Cc1cccc2cc(/C=N/Nc3ccc(C(=O)O)cc3)c(Cl)nc12	12*	-313	-3	-2	-9	-109	128*	49*
N#C[C@H]1[C@H](c2ccc(-c3cccc(F)c3)cc2)[C@H](CO)N1C(=O)c1cccnc1	.	10[16.7 µM]	.	.	.	.	.	.
COc1nc(=O)n(C2C=CC(=O)O2)cc1F (stereo not given)	14*	-136	.	2	-4	41	-20	0
Cc1cccc(NC(=O)Nc2cccc(C#N)c2)n1	8.0*	-2	2	0	-2	-17	90*	70*
CCC(=O)Nc1ccc2c(c1)C(=O)N(C)C[C@@H](OC)[C@@H](C)CN(C(=O)c1ccncc1)[C@@H](C)CO2	.	14[16.7 µM]	.	.	.	.	.	.
CC(C)Cn1c(=O)c2sccc2n2c(CCCC(=O)NC3CCN(Cc4ccccc4)CC3)nnc12	1	2	2	-4	-7	-30	.	.
C[C@@H]1CCCCO[C@H](CN(C)Cc2ccncc2)[C@@H](C)CN([C@@H](C)CO)C(=O)c2cc(NC(=O)CCCN(C)C)ccc2O1	.	2[16.7 µM]	.	.	.	.	.	.
CNC[C@@H]1Oc2cc(C#CCN(C)C)ccc2S(=O)(=O)N([C@@H](C)CO)C[C@@H]1C	.	14[16.7 µM]	.	.	.	.	.	.
CCc1ccc(Oc2cc(Cl)nc(N)n2)cc1	7.7*	-63	0	-3	-1	-70	103*	36*
O=C(C[C@H]1C=C[C@@H](NC(=O)C2CC2)[C@H](CO)O1)NCCCN1CCOCC1	.	5[16.7 µM]	.	.	.	.	.	.
C[C@H]1CN([C@@H](C)CO)C(=O)Cc2cc(NC(=O)c3ccncc3)ccc2O[C@@H]1CN(C)Cc1ccc2c(c1)OCO2	.	2[16.7 µM]	.	.	.	.	.	.
Cc1ccc(-c2ccc3c(c2)O[C@H](CN(C)Cc2ccccc2)[C@H](C)CN([C@H](C)CO)S3(=O)=O)cc1	.	18[16.7 µM]	.	.	.	.	.	.
COCC(=O)Nc1ccc2c(c1)C(=O)N(C)[C@@H]1CC[C@H](CC(=O)Nc3ccccc3)O[C@@H]1CO2	.	18[16.7 µM]	.	.	.	.	.	.
O=C(N/N=C/c1ccc(O)cc1)Nc1cccc2nsnc12	11*	6	-4	-1	0	45	57*	37*
Cc1ccc(C(=O)Nc2ncc(Cc3ccc(SC(F)F)cc3)s2)cc1	7.6*	-21	0	-2	5	-52	-12	37*
CC(C)Cc1ccc(C(C)C(N)=NCCc2ccccc2)cc1 (stereo not given)	11*	76*	.	-1	-9	18	-22	36*
O=C(NCc1ccco1)c1ccc(Cn2c(=O)c3ccccc3n(Cc3ccc(Cl)cc3)c2=O)cc1	14*	119*	1	2	-3	-13	22*	14*
CC(C)n1c(NCc2nc3ccccc3n2C)nc2ccccc21	-3	-30	1	-4	-5	-26	.	.
O=C(OCc1c(Cl)cccc1Cl)c1cccnc1Cl	2	-121	0	-2	-4	-22	.	.
CN(C)c1ccc(-c2nnn(Cc3ccccc3Br)n2)cc1	12*	.	2	-5	-8	-67	70*	26*
CCOC(=O)CSc1nc(N)c(C#N)c(-c2ccc(OCC)cc2)c1C#N	13*	.	5	-6	-8	-4	12	9.1*
CCCN(CCC)C(=O)CSc1nc2ccccc2c(=O)n1CC1COc2ccccc2O1 (stereo not given)	1	26	0	-9	5	2	.	.
C[C@@H]1CN([C@@H](C)CO)C(=O)c2cc(NC(=O)CCC(F)(F)F)ccc2O[C@@H](C)CCCCO[C@H]1CN(C)Cc1ccncc1	.	-4[16.7 µM]	.	.	.	.	.	.
SMILES	GAA850 FXN act	Env fusion inh	NR2E3 ag-1	V-ATPase pHluor	GalR3 antag	NR2E3 ag-2	GAA30 counter	GAA850 confirm
C=C1CCN([C@@H](Cc2ccccc2)C(=O)NCCC(C)C)S(=O)(=O)c2ccccc21	8.0*	84*	5	-4	-6	-17	12	6
Clc1ccccc1/C=N/NC1=Nc2cccc3cccc1c23	9.7*	-131	-3	1	-2	-118	84*	39*
O=C(N/N=C/c1ccccn1)c1cccc([N+](=O)[O-])c1	9.2*	9	6	0	-5	-12	-38	7
C[C@@H]1CCCCO[C@H](CN(C)S(=O)(=O)c2cccs2)[C@@H](C)CN([C@H](C)CO)C(=O)c2cc(NS(=O)(=O)c3cccs3)ccc2O1	.	0[16.7 µM]	.	.	.	.	.	.
CCOc1ccc(NS(=O)(=O)c2ccc(C(=O)N(C)CCc3ccc(OC)c(OC)c3)cc2)cc1	9.7*	89*	-2	1	-3	30	27*	15*
COc1ccc(Cn2nnc3c(=O)[nH]c(C(=O)NCCc4ccc(F)cc4)nc32)cc1OC	20*	30	4	-1	-1	-45	9	9.0*
Cc1cccc(NC(=S)NCCc2ccccc2)n1	2	-12	1	-4	-12	-8	.	.
CCS(=O)(=O)Nc1ccc2c(c1)C(=O)N(C)C[C@@H](OC)[C@@H](C)CN(C(=O)COC)[C@@H](C)CO2	.	0[16.7 µM]	.	.	.	.	.	.
Cc1cc2[nH]c3c4ccccc4nc(C)c3c2cc1C	-1	-180	.	0	-15	-19	.	.
N#CCn1c2ccccc2c2nc3ccccc3nc21	9.3*	-35	2	1	-2	1	52*	18*
COc1ccc(Cn2nnnc2C(c2cc3cc(C)cc(C)c3[nH]c2=O)N2CCOCC2)cc1 (stereo not given)	8.1*	131*	-1	-3	-5	3	11	7
